Reference: ChEMBL document CHEMBL4715835, “Lipidic synthetic alkaloids as SK3 channel modulators. Synthesis and biological evaluation of 2-substituted tetrahydropyridine derivatives with potential anti-metastatic activity” (Eur J Med Chem, 2020)
Activity calls are given as the source filed them. The calls are words filed in the database; no cut-off is given here.

Assays:
MDA-MB-435 [1] = test: Toxicity in human MDA-MB-435 cells assessed as mortality at 1 uM measured after 24 hrs by MTT assay relative to control; assay type: cell-based; conditions: mda-mb-435, 24 h
Outline: (§1)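 MTT viability assay: about 4 × 10⁴ MDA-MB-435s cells seeded in triplicate with the molecules (tested series 100 nM, 300 nM, 1 µM, 3 µM, 10 µM) and kept 24 h at 37 °C. Medium was then removed and cells incubated 45 min at 37 °C with tetrazolium salt, which viable cells reduce to formazan. Results given as % mortality.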

MDA-MB-435 [2] = test: Toxicity in human MDA-MB-435 cells assessed as mortality at 10 uM measured after 24 hrs by MTT assay relative to control; assay type: cell-based; conditions: mda-mb-435, 24 h; outline: as §1
[3] = Toxicity in human Huh-7 cells assessed as reduction in cell number after 48 hrs by Hoechst 33342 staining based assay
Outline: (§2)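 4000 cells per well. Cells exposed 24 h after seeding to 6 concentrations ([…]) for 48 h. They were then fixed in cold 90% ethanol/5% acetic acid for 20 min and nuclei stained with Hoechst 33342. Plates imaged on a high-content reader. IC₅₀ calculated; normal diploid skin fibroblasts served as control cells.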

[4] = Toxicity in human Caco-2 cells assessed as reduction in cell number after 48 hrs by Hoechst 33342 staining based assay; outline: as §2
[5] = Toxicity in human MDA-MB-231 cells assessed as reduction in cell number after 48 hrs by Hoechst 33342 staining based assay; outline: as §2
[6] = Toxicity in human HCT-116 cells assessed as reduction in cell number after 48 hrs by Hoechst 33342 staining based assay; outline: as §2
[7] = Toxicity in human PC-3 cells assessed as reduction in cell number after 48 hrs by Hoechst 33342 staining based assay; outline: as §2
[8] = Toxicity in human NCI-H727 cells assessed as reduction in cell number after 48 hrs by Hoechst 33342 staining based assay; outline: as §2
[9] = Toxicity in human MCF7 cells assessed as reduction in cell number after 48 hrs by Hoechst 33342 staining based assay; outline: as §2
[10] = Toxicity in human skin fibroblasts assessed as reduction in cell number after 48 hrs by Hoechst 33342 staining based assay; assay type: tissue-based, Fibroblast; outline: as §2
MDA-MB-435 [11] = test: Toxicity in human MDA-MB-435 cells assessed as mortality at 3 uM measured after 24 hrs by MTT assay relative to control; assay type: cell-based; conditions: mda-mb-435, 24 h; outline: as §1
MDA-MB-435 [12] = test: Antimetastatic activity against human MDA-MB-435 cells assessed as reduction in cell migration at 1 uM after 24 hrs by […] relative to control; assay type: functional; design: scale not given: the % may be the effect or the level left
MDA-MB-435 [13] = test: Antimetastatic activity against human MDA-MB-435 cells harboring shRNA assessed as reduction in cell migration at 100 to 300 nM after 24 hrs […]; assay type: functional, cell-based; conditions: dose 100-300 nM
MDA-MB-435 [14] = test: Inhibition of SK3/Orai1 in human MDA-MB-435 cells harboring SK3 shRNA assessed as reduction in Ca2+ influx at 300 nM measured after 1 hr by Fura2-AM dye based fluorescence assay relative to control; assay type: cell-based
Outline: (§3)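 Constitutive Ca²⁺ entry in MDA-MB-435s shRD or shSK3 cells, measured 48 h after transfection with 30 nM siOrai1 or siCTL. Cells were treated 1 h with compound and loaded with Fura2-AM for 45 min at 37 °C. They were then resuspended in Ca²⁺-free solution for 20 s before 2 mM CaCl₂ was added. Emission read at 510 nm with 340/380 nm excitation. Steady-state signal normalized to control. Three experiments in triplicate.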

[15] = biological target: Small conductance calcium-activated potassium channel protein 3 (Homo sapiens) (UniProt Q9UGI6); test: Inhibition of SK3 in human MDA-MB-435 cells harboring SK3 shRNA assessed as reduction in Ca2+ influx at 300 nM measured after 1 hr by Fura2-AM dye based fluorescence assay; assay type: cell-based; outline: as §3
Chain of Small conductance calcium-activated potassium channel protein 3 (Homo sapiens) (Q9UGI6 whole entry): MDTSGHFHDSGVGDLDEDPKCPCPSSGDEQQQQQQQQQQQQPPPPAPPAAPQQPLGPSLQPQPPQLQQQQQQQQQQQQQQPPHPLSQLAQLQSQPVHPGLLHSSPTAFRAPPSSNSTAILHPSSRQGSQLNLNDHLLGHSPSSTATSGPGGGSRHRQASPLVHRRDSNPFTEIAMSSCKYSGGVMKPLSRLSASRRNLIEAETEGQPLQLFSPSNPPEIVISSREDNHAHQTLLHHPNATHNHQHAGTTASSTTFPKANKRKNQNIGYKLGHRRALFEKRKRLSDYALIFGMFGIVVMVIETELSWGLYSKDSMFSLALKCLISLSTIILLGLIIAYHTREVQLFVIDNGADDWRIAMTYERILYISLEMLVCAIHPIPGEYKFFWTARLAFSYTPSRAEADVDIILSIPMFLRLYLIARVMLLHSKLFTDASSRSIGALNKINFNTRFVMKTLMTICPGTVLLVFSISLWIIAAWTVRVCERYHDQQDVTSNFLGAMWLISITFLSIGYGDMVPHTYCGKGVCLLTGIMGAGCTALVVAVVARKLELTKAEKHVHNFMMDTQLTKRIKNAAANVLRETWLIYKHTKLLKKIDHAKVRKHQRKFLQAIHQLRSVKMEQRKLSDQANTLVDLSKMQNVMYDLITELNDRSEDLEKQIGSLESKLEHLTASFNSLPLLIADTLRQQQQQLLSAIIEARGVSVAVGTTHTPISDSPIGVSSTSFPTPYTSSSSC

MDA-MB-435 [16] = test: Effect on calcium influx in human MDA-MB-435 cells harboring siRNA and siCTL at 300 nM measured after 1 hr by Fura2-AM dye based fluorescence assay; assay type: functional, cell-based; outline: as §3
MDA-MB-435 [17] = test: Effect on calcium influx in human MDA-MB-435 cells harboring siRNA and siOrai1 at 300 nM measured after 1 hr by Fura2-AM dye based fluorescence assay; assay type: functional, cell-based; outline: as §3
[18] = biological target: Small conductance calcium-activated potassium channel protein 3 (Homo sapiens) (UniProt Q9UGI6); test: Inhibition of SK3 (unknown origin) expressed in HEK293 cells assessed as reduction in channel current at 2 uM with 0 mV holding potential by patch clamp electrophysiological method; assay type: cell-based
Outline: (§4)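 Patch clamp on HEK-293 cells stably expressing SK3 (lentiviral). Compound added acutely; DMSO/methanol was the vehicle, and runs with or without apamin. Ramp from −80 to +80 mV, holding at 0 mV, 500 ms ramps at 4 s intervals. Current analyzed at 0 mV to minimize chloride currents, followed as a time course. Pipette solution adjusted to pH 7.2 with KOH.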

[19] = biological target: Small conductance calcium-activated potassium channel protein 3 (Homo sapiens) (UniProt Q9UGI6); test: Inhibition of SK3 (unknown origin) expressed in HEK293 cells assessed as reduction in channel current at 2 uM with 0 mV holding potential measured within 10 secs by patch clamp electrophysiological method relative to control; assay type: cell-based; conditions: time 10.0 sec; outline: as §4
[20] = biological target: Small conductance calcium-activated potassium channel protein 3 (Homo sapiens) (UniProt Q9UGI6); test: Inhibition of SK3 (unknown origin) expressed in HEK293 cells assessed as reduction in channel current at 2 uM with 0 mV holding potential in presence of -apamin by patch clamp electrophysiological method; assay type: cell-based; outline: as §4
[21] = biological target: ORAI1/STIM1 (Homo sapiens) (UniProt Q96D31+Q13586); test: Inhibition of STIM1/Orai1 (unknown origin) expressed in HEK293 cells assessed as reduction in Ca2+-release activated Ca2+ entry current at 2 uM by whole cell patch clamp electrophysiological method; assay type: cell-based
Chain of ORAI1/STIM1 (Homo sapiens) (Q13586 23-685 partner limits assumed): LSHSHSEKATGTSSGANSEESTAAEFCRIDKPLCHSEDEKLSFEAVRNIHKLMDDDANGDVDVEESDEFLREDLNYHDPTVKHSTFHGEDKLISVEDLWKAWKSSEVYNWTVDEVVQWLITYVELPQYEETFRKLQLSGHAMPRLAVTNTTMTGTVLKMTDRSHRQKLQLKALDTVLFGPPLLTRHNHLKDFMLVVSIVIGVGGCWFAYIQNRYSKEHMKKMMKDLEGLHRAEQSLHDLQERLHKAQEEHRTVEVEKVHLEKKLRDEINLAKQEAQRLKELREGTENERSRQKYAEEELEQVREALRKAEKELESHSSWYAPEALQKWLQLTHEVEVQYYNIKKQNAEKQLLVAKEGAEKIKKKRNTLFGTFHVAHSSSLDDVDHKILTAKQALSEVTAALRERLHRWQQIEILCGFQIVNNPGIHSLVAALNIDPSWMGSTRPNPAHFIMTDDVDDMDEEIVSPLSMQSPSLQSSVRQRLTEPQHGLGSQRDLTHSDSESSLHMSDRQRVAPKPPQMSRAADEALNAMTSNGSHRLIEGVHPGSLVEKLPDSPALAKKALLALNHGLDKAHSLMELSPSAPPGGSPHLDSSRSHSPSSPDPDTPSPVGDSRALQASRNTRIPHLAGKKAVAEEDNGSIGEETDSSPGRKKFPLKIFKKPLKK
Chain of ORAI1/STIM1 (Homo sapiens) (Q96D31 whole entry): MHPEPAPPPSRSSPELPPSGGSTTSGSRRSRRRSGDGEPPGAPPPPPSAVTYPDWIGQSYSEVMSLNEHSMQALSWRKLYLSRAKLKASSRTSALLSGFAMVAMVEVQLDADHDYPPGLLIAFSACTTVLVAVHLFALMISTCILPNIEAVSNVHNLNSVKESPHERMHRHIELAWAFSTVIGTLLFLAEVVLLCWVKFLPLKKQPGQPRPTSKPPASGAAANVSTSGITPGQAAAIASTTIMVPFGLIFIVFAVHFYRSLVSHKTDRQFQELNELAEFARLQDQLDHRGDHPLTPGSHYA

MDA-MB-435 [22] = test: Antimetastatic activity against human MDA-MB-435 cells assessed as reduction in cell migration at 100 to 300 nM after 24 hrs by crystal violet staining based assay relative to control; design: scale not given: the % may be the effect or the level left; conditions: dose 100-300 nM

CCCCCCCCCCCCCCCCC[C@H](C[C@@H]1C=CCCN1C)OC(C)=O
mortality (MDA-MB-435 [1]): 5% | mortality (MDA-MB-435 [2]): 70% | IC50 at 48 h [3]: 22 µM | IC50 at 48 h [4]: 9 µM | IC50 at 48 h [5]: 21 µM | IC50 at 48 h [6]: 16 µM | IC50 at 48 h [7]: 15 µM | IC50 at 48 h [8]: > 25 µM | IC50 at 48 h [9]: 19 µM | IC50 at 48 h [10]: 18 µM

CCCCCCCC/C=C\CCCCCCC[C@H](O)C[C@@H]1C=CCCN1C
mortality (MDA-MB-435 [1]): 30% | mortality (MDA-MB-435 [11]): 40% | IC50 at 48 h [3]: 24 µM | IC50 at 48 h [4]: 6 µM | IC50 at 48 h [5]: 14 µM | IC50 at 48 h [6]: 15 µM | IC50 at 48 h [7]: 19 µM | IC50 at 48 h [8]: > 25 µM | IC50 at 48 h [9]: 18 µM | IC50 at 48 h [10]: 25 µM

CCCCCCCCCCCCCCCCC[C@H](O)C[C@@H]1C=CCCN1C
mortality (MDA-MB-435 [1]): 0% | mortality (MDA-MB-435 [2]): 0% | IC50 at 48 h [3]: > 25 µM | IC50 at 48 h [4]: 16 µM | IC50 at 48 h [5]: > 25 µM | IC50 at 48 h [6]: > 25 µM | IC50 at 48 h [7]: > 25 µM | IC50 at 48 h [8]: > 25 µM | IC50 at 48 h [9]: > 25 µM | IC50 at 48 h [10]: > 25 µM | Activity (MDA-MB-435 [12]): <=60% | Activity (MDA-MB-435 [13]): inactive | inhibition (MDA-MB-435 [14]): < 40% | inhibition [15]: inactive | Activity (MDA-MB-435 [16]): inactive | Activity (MDA-MB-435 [17]): inactive | inhibition [18]: 90% | inhibition [19]: 50% | inhibition [20]: Active | inhibition [21]: inactive | Activity (MDA-MB-435 [22]): <=60%

CCCCCCCCCCCCCCCCCCC[C@H](O)C[C@@H]1C=CCCN1C
mortality (MDA-MB-435 [1]): 30% | mortality (MDA-MB-435 [11]): 30% | IC50 at 48 h [3]: > 25 µM | IC50 at 48 h [4]: 14 µM | IC50 at 48 h [5]: > 25 µM | IC50 at 48 h [6]: > 25 µM | IC50 at 48 h [7]: > 25 µM | IC50 at 48 h [8]: > 25 µM | IC50 at 48 h [9]: > 25 µM | IC50 at 48 h [10]: > 25 µM

CCCCCCCCCCCCCCCCCC(Cc1cccc[n+]1C)OC.Cc1ccc(S(=O)(=O)[O-])cc1 (configuration not stated)
mortality (MDA-MB-435 [1]): 30% | mortality (MDA-MB-435 [2]): 80%

CCCCCCCCCCCCCCCCCCCC(O)Cc1ccccn1 (configuration not stated)
mortality (MDA-MB-435 [1]): 20% | mortality (MDA-MB-435 [11]): 20%

CCCCCCCCCCCCCCCCC[C@@H](O)C[C@@H]1CCCCN1C
mortality (MDA-MB-435 [1]): 0% | mortality (MDA-MB-435 [2]): 35%

CCCCCCCCCCCCCCCCC[C@@H](O)C[C@@H]1C=CCCN1C
mortality (MDA-MB-435 [1]): 0% | mortality (MDA-MB-435 [2]): 80% | IC50 at 48 h [3]: > 25 µM | IC50 at 48 h [4]: 21 µM | IC50 at 48 h [5]: > 25 µM | IC50 at 48 h [6]: > 25 µM | IC50 at 48 h [7]: > 25 µM | IC50 at 48 h [8]: > 25 µM | IC50 at 48 h [9]: > 25 µM | IC50 at 48 h [10]: > 25 µM

COc1cccc2c1C(=O)c1c(O)c3c(c(O)c1C2=O)C[C@@](O)(C(=O)CO)C[C@@H]3O[C@H]1C[C@H](N)[C@H](O)[C@H](C)O1 [DOXORUBICIN]
IC50 at 48 h [4]: 0.17 µM | IC50 at 48 h [6]: 0.12 µM | IC50 at 48 h [7]: 0.12 µM | IC50 at 48 h [8]: 0.66 µM | IC50 at 48 h [10]: 0.03 µM

CCCCCCCCCCCCCCCCCCC[C@@H](O)C[C@@H]1C=CCCN1C
mortality (MDA-MB-435 [1]): 20% | mortality (MDA-MB-435 [11]): 30% | IC50 at 48 h [3]: > 25 µM | IC50 at 48 h [4]: > 25 µM | IC50 at 48 h [5]: > 25 µM | IC50 at 48 h [6]: > 25 µM | IC50 at 48 h [7]: > 25 µM | IC50 at 48 h [8]: > 25 µM | IC50 at 48 h [9]: > 25 µM | IC50 at 48 h [10]: > 25 µM
